Tests used:
[1] = Antioxidant activity assessed as hydroxyl radical scavenging activity after 15 mins by spectrophotometric analysis; type: functional
[2] = biological target: T1, Albumin (Bos taurus, UniProt P02769); test: Binding affinity to bovine serum albumin assessed decrease in fluorescence at 1 to 2.5 uM at 60 nm wavelength by fluorescence spectrophotometric analysis; type: ADME; conditions: cattle, isolated protein
Procedure, shortened: (§1)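 Synchronous fluorescence: BSA (2 μM) is titrated with compound over 0−2.5 μM. Spectra are recorded at wavelength differences Δλ = 15 nm and Δλ = 60 nm.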

[3] = tested on: Radical scavenging activity; test: Antioxidant activity assessed as DPPH free radical scavenging activity by spectrophotometric analysis; type: functional
[4] = tested on: DNA; test: Binding affinity to calf thymus DNA by absorption titration; type: nucleic-acid assay; conditions: Bos taurus
Procedure, shortened: (§2)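 CT-DNA absorption titration: compound held at 50 μM while CT-DNA is raised over 0−25 μM, and electronic absorption spectra are recorded. The intrinsic binding constant Kb is fitted from [DNA]/(εa − εf) versus [DNA], with DNA counted in base pairs. εa = Aobs/[compound]; εf and εb are the free and fully bound extinction coefficients.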

[5] = tested on: DNA; test: Displacement of ethidium bromide from calf thymus DNA assessed as decrease in fluorescence intensity by Stern-Volmer plot analysis; type: nucleic-acid assay; conditions: Bos taurus
Procedure, shortened: (§3)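 Ethidium bromide displacement: emission of EB bound to CT-DNA (5 μM) is followed while compound is added over 0−50 μM. The Stern–Volmer Kq is the slope of I0/I versus [Q]. Kapp comes from KEB[EB] = Kapp[compound], taking the compound concentration at 50% loss of EB fluorescence, with KEB = 1.0 × 10^7 M−1 and [EB] = 5 μM.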

[6] = biological target: T1, Albumin; test: Binding affinity to bovine serum albumin assessed decrease in fluorescence at 1 to 2.5 uM at 15 nm wavelength by fluorescence spectrophotometric analysis; type: ADME; conditions: cattle, isolated protein; procedure, shortened: as §1
[7] = biological target: T1, Albumin; test: Binding affinity to bovine serum albumin assessed as decrease in fluorescence intensity by Stern-Volmer plot analysis; type: ADME; conditions: cattle, isolated protein
Procedure, shortened: (§4)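 Intrinsic fluorescence quenching: emission spectra of BSA (2 μM) are recorded with compound added over 0−2.5 μM. The quenching data are analysed by Stern–Volmer and Scatchard plots to give the quenching constant Kq, the binding constant and the number of binding sites n.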

[8] = tested on: DNA; test: Binding affinity to calf thymus DNA assessed as change in hypochromicity at 50 uM by UV-vis titration relative to control; type: nucleic-acid assay; conditions: Bos taurus; procedure, shortened: as §2
[9] = Antioxidant activity assessed as nitric oxide scavenging activity after 150 mins by Greiss method; type: functional
[10] = biological target: T1, Albumin; test: Binding affinity to bovine serum albumin assessed blue shift at 3 uM by UV-vis spectrophotometric analysis; type: ADME; conditions: cattle, isolated protein
[11] = tested on: DNA; test: Displacement of ethidium bromide from calf thymus DNA assessed as […] at 1 to 50 uM by fluorescence spectrophotometric analysis relative to control; type: nucleic-acid assay; conditions: Bos taurus; procedure, shortened: as §3
[12] = Inhibition of alpha glucosidase (unknown origin) assessed as p-nitrophenyl alpha-D-glucopyranoside conversion to p-nitrophenol after 30 mins by spectrophotometric analysis; design: species or system Homo sapiens
[13] = tested on: DNA; test: Displacement of ethidium bromide from calf thymus DNA assessed as decrease in fluorescence intensity by spectrophotometric analysis; type: nucleic-acid assay; conditions: Bos taurus; procedure, shortened: as §3
[14] = biological target: T1, Albumin; test: Binding affinity to bovine serum albumin assessed as change in hypochromicity at 1 to 2.5 uM by spectrophotometric analysis relative to control; type: ADME; conditions: cattle, isolated protein
[15] = biological target: T1, Albumin; test: Binding affinity to bovine serum albumin assessed as decrease in fluorescence intensity by Scatchard plot analysis; type: ADME; conditions: cattle, isolated protein; procedure, shortened: as §4
[16] = tested on: AGS; test: Cytotoxicity against human AGS cells incubated for 24 hrs followed by compound washout measured after 48 hrs by MTT assay; type: functional, cell-based
[17] = tested on: HCT-116; test: Cytotoxicity against human HCT116 cells incubated for 24 hrs followed by compound washout measured after 48 hrs by MTT assay; type: functional, cell-based
[18] = tested on: HeLa; test: Cytotoxicity against human HeLa cells incubated for 24 hrs followed by compound washout measured after 48 hrs by MTT assay; type: functional, cell-based

T1 sequence (P02769 whole entry): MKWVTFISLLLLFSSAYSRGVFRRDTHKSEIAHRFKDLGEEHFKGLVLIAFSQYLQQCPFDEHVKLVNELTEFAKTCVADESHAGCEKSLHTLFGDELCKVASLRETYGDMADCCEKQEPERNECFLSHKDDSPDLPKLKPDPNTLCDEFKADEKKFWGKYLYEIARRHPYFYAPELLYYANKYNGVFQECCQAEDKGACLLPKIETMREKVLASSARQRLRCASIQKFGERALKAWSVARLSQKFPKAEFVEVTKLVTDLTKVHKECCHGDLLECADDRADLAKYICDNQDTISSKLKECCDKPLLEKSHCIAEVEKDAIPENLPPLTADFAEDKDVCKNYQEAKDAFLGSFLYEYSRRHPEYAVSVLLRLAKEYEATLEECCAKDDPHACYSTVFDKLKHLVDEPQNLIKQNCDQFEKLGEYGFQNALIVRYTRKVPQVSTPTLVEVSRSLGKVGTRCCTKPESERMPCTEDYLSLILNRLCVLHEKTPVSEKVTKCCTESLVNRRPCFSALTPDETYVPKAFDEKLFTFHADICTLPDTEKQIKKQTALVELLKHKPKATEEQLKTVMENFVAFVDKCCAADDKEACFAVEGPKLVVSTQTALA

In the case of `COc1ccc2c([nH]c3c4c(c(C)cc32)OC(C)(C/C=C(\C)CCC=C(C)C)C=C4)c1-c1ccc2[nH]c3c4c(c(C)cc3c2c1O)OC(C)(C/C=C(\C)CCC=C(C)C)C=C4` (stereo not given), the IC50 [1] is reported as 8.8 µM, the Activity [2] is reported as “Active” and the IC50 [3] is reported as 31.1 µM. The Kb [4] was 2.2 ×10⁵ /M, the Kq [5] was 0.1 ×10⁵ /M and the Activity [6] was “Active”. The Kq [7] was 2.2 ×10⁵ /M, the Activity [8] was 55% and the IC50 [9] was 7.2 µM. For the same compound, the Activity [10] was “Active”, the Activity [11] was 22% and the IC50 [12] was 41.2 µM. It also gave a Kapp [13] of 0.5 ×10⁵ /M, an Activity [14] of 36% and a Kb [15] of 0.72 ×10⁴ /M.
Compound `Cc1cc(C(C)(C)C)c(O)c(C(C)(C)C)c1` [BUTYLATED HYDROXYTOLUENE] has an IC50 [1] of 11.5 µM, an IC50 [3] of 4.5 µM and an IC50 [9] of 8.6 µM.
`C[C@H]1O[C@H](O[C@H]2[C@H](O)[C@@H](O)[C@@H](O[C@H]3[C@H](O)[C@@H](O)C(O)O[C@@H]3CO)O[C@@H]2CO)[C@H](O)[C@@H](O)[C@@H]1N[C@H]1C=C(CO)[C@@H](O)[C@H](O)[C@H]1O` (stereo not given in full) [ACARBOSE] gave an IC50 [12] of 15.2 µM.
`C[C@@H]1O[C@@H](OC[C@H]2O[C@@H](Oc3c(-c4ccc(O)c(O)c4)oc4cc(O)cc(O)c4c3=O)[C@H](O)[C@@H](O)[C@@H]2O)[C@H](O)[C@H](O)[C@H]1O` [RUTIN] gave an IC50 [1] of 19.4 µM, an IC50 [3] of 4.7 µM and an IC50 [9] of 4.7 µM.
With `COc1cc2c(cc1-c1c(OC)ccc3c1[nH]c1c4c(c(C)cc13)OC(C)(C/C=C(\C)CCC=C(C)C)C=C4)c1cc(C)c3c(c1n2C)C=CC(C)(C/C=C(\C)CCC=C(C)C)O3` (stereo not given) the IC50 [1] was 13.2 µM, the Activity [2] was “Active” and the IC50 [3] was 41.8 µM. The Kb [4] was 2 ×10⁵ /M, the Kq [5] was 0.3 ×10⁵ /M and the Activity [6] was “Active”. It also gave a Kq [7] of 2.21 ×10⁵ /M, an Activity [8] of 54% and an IC50 [9] of 8.6 µM. The Activity [10] was “Active”, the Activity [11] was 28% and the IC50 [12] was 69 µM. The Kapp [13] was 0.13 ×10⁵ /M, the Activity [14] was 36% and the Kb [15] was 0.09 ×10⁴ /M.
With `COc1ccc2c([nH]c3c4c(c(C)cc32)OC(C)(C/C=C(\C)CCC=C(C)C)C=C4)c1-c1c(O)ccc2[nH]c3c4c(c(C)cc3c12)OC(C)(C/C=C(\C)CCC=C(C)C)C=C4` (stereo not given) the IC50 [1] was 12.3 µM, the Activity [2] was “Active” and the IC50 [16] was 23.2 µM. For the same compound, the IC50 [3] was 31.9 µM, the Kb [4] was 4.3 ×10⁵ /M and the Kq [5] was 0.32 ×10⁵ /M. For the same compound, the Activity [6] was “Active”, the IC50 [17] was 22.3 µM and the Kq [7] was 3.52 ×10⁵ /M. It also gave an Activity [8] of 82%, an IC50 [18] of 17.2 µM and an IC50 [9] of 6.5 µM. The Activity [10] was “Active”, the Activity [11] was 44% and the IC50 [12] was 45.4 µM. For the same compound, the Kapp [13] was 1.6 ×10⁵ /M, the Activity [14] was 47% and the Kb [15] was 1.02 ×10⁴ /M.
